# Measured values as given in paper PMC3445775 (Hepatology (Baltimore, Md.), 2012).
# “Also recorded” adds a separate entry of the source.
# Experiments:
# [1] = tested on: hepatic triglyceride accumulation; assay: Chronic bile acid injection during high-fat diet; type: in vivo, mouse; conditions: 3.2 mg/kg s.c. daily
# Outline: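 Individually housed mice on a high-fat diet (60% calories from fat) received daily s.c. injections of test compound, 3.2 mg/kg in 20 μl DMSO, above the right hip for 47 days. Controls received DMSO vehicle. Mice were fasted 4 h and euthanised with CO2, and injection sites were checked for precipitate. Liver lysates were assayed for protein (BCA) and TAG.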
# [2] = tested on: intestinal fatty acid absorption; assay: Non-radioactive intestinal in vivo LCFA absorption assay; set-up: species or system mouse; conditions: gavage of olive oil/BODIPY-FFA with 0.05% DCA
# Outline: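 Mice were gavaged with 200 μl of olive oil/20 μM BODIPY-FFA containing 0% or 0.05% bile acid. Blood was drawn at 0, 30, 60, 120 and 240 min after gavage, and serum fluorescence at 515 nm was read on a plate reader.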
# [3] = tested on: primary hepatocytes from FATP5-null animals; assay: Quencher based LCFA uptake assay, FATP5-null mouse primary hepatocytes; type: cell-based; conditions: FATP5 KO
# Outline: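 Primary hepatocytes from FATP5-null mice were isolated by portal-vein perfusion and collagenase digestion. Viability was checked by trypan blue, and cells were plated on collagen (150,000 cells/well) in DMEM/FBS with insulin-transferrin-selenium overnight. Test compound from DMSO stock in HBSS (20 mM HEPES, 4.5 g/L glucose, 0.1% fatty-acid-free BSA) was applied for 30 min. It was replaced by the same compound in quencher mix with 2 μM C1-BODIPY-C12. Bottom-read fluorescence (ex 488/em 515 nm) was taken every 2 min for 2 h, and velocities were obtained by linear regression.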
# [4] = tested on: hepatic TAG content; assay: 7 week bile acid supplemented high-fat diet feeding; type: in vivo, mouse
# [5] = tested on: primary mouse hepatocytes from C57Bl/6 animals; assay: Quencher based LCFA uptake assay, wild-type mouse primary hepatocytes; type: cell-based
# [6] = tested on: acute liver LCFA absorption; assay: 1 week DCA/high-fat food feeding pilot; type: in vivo, mouse
# [7] = tested on: Mouse primary hepatocytes; assay: Uptake assay of radiolabeled compounds, primary hepatocytes; type: cell-based; conditions: 5 μM DCA
# [8] = tested on: FATP5 and FATP2; assay: Inhibition reversibility assay; type: cell-based, human; conditions: 30 min treatment followed by brief washes with PBS
# [9] = tested on: hepatic LCFA uptake; assay: Non-radioactive in vivo hepatic LCFA uptake assay; set-up: species or system mouse
# [10] = tested on: TGR5; conditions: ref [33], [34]; cited from earlier work
# [11] = tested on: 293 cells; assay: XTT toxicity assay, stable 293 cell lines; type: cell-based, human; conditions: 48 hours
# Outline: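 Stable 293 cells in DMEM/FBS were incubated overnight in 5% CO2. The indicated test compound or DMSO control was added, and after a further 48 h viability was measured with an XTT kit per the manufacturer's instructions.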
# [12] = tested on: primary mouse hepatocytes; assay: XTT viability of primary mouse hepatocytes; type: cell-based; conditions: 48 hour treatment
# [13] = target: T1, human FATP5 (Homo sapiens, UniProt Q9Y2P5); type: cell-based
# T1 sequence (Q9Y2P5 1-690): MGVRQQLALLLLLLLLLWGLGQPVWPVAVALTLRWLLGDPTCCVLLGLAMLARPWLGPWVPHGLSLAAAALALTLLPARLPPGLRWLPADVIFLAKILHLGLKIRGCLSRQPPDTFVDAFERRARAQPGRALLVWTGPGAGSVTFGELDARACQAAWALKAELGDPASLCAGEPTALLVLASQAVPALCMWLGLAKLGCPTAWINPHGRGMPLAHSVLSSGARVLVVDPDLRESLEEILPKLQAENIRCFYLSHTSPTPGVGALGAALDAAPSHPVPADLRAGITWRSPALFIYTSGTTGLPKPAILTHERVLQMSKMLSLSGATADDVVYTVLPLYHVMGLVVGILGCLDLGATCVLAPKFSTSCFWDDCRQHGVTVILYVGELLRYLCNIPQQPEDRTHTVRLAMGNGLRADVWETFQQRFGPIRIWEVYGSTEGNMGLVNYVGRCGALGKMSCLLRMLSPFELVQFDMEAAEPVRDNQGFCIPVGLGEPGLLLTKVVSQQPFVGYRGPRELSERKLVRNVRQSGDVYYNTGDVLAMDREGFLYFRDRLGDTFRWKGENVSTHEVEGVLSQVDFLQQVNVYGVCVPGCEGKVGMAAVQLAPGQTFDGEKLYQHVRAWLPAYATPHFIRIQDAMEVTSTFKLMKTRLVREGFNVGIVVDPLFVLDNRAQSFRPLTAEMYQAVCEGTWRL
# Outline: (§1)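 HEK-293 cells stably expressing human FATP4, FATP2 or FATP5 were maintained in DMEM/10% FBS with 1 mg/ml G418. Cells were plated at 30,000–50,000/well overnight to 50–70% confluency. They were preincubated 30 min (5% CO2) with test compound, diluted from DMSO stock into HBSS with 20 mM HEPES, 4.5 g/L glucose and 0.1% fatty-acid-free BSA. Compound in quencher mix containing 2 μM C1-BODIPY-C12 was then added. Fluorescence (ex 488/em 515 nm, bottom read) was recorded every 2 min for 2 h, and uptake velocities were derived by linear regression.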
# [14] = target: hsFATP4 (Homo sapiens, UniProt Q6P1M0); assay: Quencher-based LCFA uptake assay, FATP4 expressing 293 cells; type: cell-based; conditions: result in words
# Sequence of hsFATP4 (Q6P1M0 whole entry): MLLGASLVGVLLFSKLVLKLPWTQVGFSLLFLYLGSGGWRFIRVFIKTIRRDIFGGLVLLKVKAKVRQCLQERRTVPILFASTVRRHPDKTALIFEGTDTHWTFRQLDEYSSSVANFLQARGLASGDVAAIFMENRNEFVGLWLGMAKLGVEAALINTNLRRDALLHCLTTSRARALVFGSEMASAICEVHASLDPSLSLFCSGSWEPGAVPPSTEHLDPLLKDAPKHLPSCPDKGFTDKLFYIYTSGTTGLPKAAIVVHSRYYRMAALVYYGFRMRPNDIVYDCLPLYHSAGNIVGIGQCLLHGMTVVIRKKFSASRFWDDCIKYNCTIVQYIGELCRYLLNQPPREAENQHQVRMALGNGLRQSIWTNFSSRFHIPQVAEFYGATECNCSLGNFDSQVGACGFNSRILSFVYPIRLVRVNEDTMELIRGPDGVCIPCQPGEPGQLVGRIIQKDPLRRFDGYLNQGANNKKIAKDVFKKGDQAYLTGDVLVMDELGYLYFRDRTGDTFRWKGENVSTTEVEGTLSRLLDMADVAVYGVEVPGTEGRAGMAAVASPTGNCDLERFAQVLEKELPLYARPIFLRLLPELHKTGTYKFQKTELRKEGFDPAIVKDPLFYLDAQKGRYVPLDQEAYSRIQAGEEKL
# Outline: as §1
# [15] = target: human FATP2 (Homo sapiens, UniProt O14975); type: cell-based
# Outline: as §1
# [16] = tested on: NASH; conditions: cited from earlier work
# [17] = oral administration of UDCA; ref [41]; cited from earlier work
# [18] = tested on: primary human hepatocytes; assay: FACS-based LCFA uptake assay, primary human hepatocytes; type: cell-based; conditions: 10 or 100 μM, viable cells
# Outline: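 Suspended primary human hepatocytes were pretreated with test compound at 10 or 100 μM in DMEM (37°C, 5% CO2, 30 min). C1-BODIPY-C12 bound to 0.1% BSA was then added to a final 2 μM for 30 min at 37°C. Uptake was stopped on ice, and cells were centrifuged at 4°C and resuspended in cold PBS. Propidium iodide was added, and mean BODIPY fluorescence of 5000 viable PI-negative cells was taken from histogram plots.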
# [19] = 0.5mg/g in high fat food, 7 weeks
structure (smiles),measurement,setting,value
"C[C@H](CCC(=O)O)[C@H]1CC[C@H]2[C@@H]3CC[C@@H]4C[C@H](O)CC[C@]4(C)[C@H]3C[C@H](O)[C@]12C [DCA, deoxycholic acid]",body weight,[1]; 47 days,nor did it affect food consumption or body weight
same,food consumption,[1]; 47 days,nor did it affect food consumption or body weight
same,respiration,[1]; 47 days,neither triggered an increase in respiration
same,reduction in the triglyceride content of the liver,"[1]; 47 days, WT",68%
same,triglyceride content of the liver,"[1]; 47 days, WT, vehicle 6.6",2.1 mg TAG/g protein
same,liver TAG in FATP5-null animals,[1]; FATP5-null,did not cause a further reduction in liver TAG
same,intestinal fatty acid absorption (labeled fatty acid in the circulation),[2],not suppressed; also recorded: no significant effect
same,inhibition of LCFA uptake by FATP5-null primary hepatocytes,[3],abolished
same,body weight,[4]; [19],Neither DCA nor LCA feeding resulted in changes
same,caloric output over a 36h period,[4]; [19],Neither DCA nor LCA feeding resulted in changes
same,food intake,[4]; [19],Neither DCA nor LCA feeding resulted in changes
same,respiratory rate,[4]; [19],Neither DCA nor LCA feeding resulted in changes
same,lipid droplets in BODIPY-stained liver sections,[4]; 0.05% DCA in high-fat diet,markedly reduced lipid droplets
same,"hepatotoxicity or fibrosis (ALT/AST assays, liver morphology)","[4]; 0.05% DCA in high-fat diet, 49 days",did not lead to hepatotoxicity or fibrosis
same,reduction in hepatic TAG content,"[4]; 0.05% in high-fat diet, 7 weeks",approximately 50%
same,inhibition of LCFA uptake by primary mouse hepatocytes,[5],inhibited hepatocyte LCFA uptake significantly
same,acute liver LCFA absorption,[6]; DCA 0 to 0.2% in high-fat food,dose dependent reduction
same,circulating liver enzymes (serum AST),[6]; DCA 0 to 0.2% in high-fat food,without causing a detectable increase
same,circulating lipids in the form of TAG and cholesterol,[6]; dietary DCA 0.03%-0.4%,unchanged
same,uptake of 2-deoxy-D-[3H]glucose/glucose mix,[7],without affecting uptake
same,uptake of radiolabeled fatty acids,[7]; 20 μM fatty acid,inhibit the uptake of a wide range of fatty acids
same,Reversible Inhibition,[8],reversible and Yes
same,effect on in vivo hepatic LCFA uptake in FATP5 KO,"[9]; FATP5 KO mice, 6.4mg/kg",abolished
same,effect on in vivo hepatic LCFA uptake,"[9]; WT mice, acute injection",inhibitory effect was observed
same,acute reduction of hepatic LCFA uptake,"[9]; in vivo, DCA injections",31%
same,TGR5 activation,[10],activate TGR5 equally
same,toxicity (XTT assay),[11],did not display any cytotoxicity
same,cytotoxicity to primary mouse hepatocytes (XTT),[12],not associated with toxicity
same,IC50,[13],0.19 µM
same,inhibition of FATP4 LCFA uptake,[14],"neither DCA, UDCA, nor LCA inhibited; also recorded: No inhibition"
same,IC50,[15],5 µM
"C[C@H](CCC(=O)O)[C@H]1CC[C@H]2[C@@H]3[C@@H](O)C[C@@H]4C[C@H](O)CC[C@]4(C)[C@H]3CC[C@]12C [UDCA, ursodeoxycholic acid, reference compound]",inhibition of LCFA uptake by FATP5-null primary hepatocytes,[3],failed to inhibited LCFA uptake
same,inhibition of LCFA uptake by primary mouse hepatocytes,[5],inhibited LCFA uptake
same,Reversible Inhibition,[8],Yes
same,effect on hepatosteatosis and NASH versus placebo,"[16]; 13–15 mg/kg/day over 2 years, 166 patients, ref [43]",did not produce an effective result as compared to placebo
same,overall histology,"[16]; 23–28 mg/kg/day for 18 months, 185 NASH patients, ref [44]",failed to improve the overall histology
same,cytotoxicity to primary mouse hepatocytes (XTT),[12],without any detectable cytotoxic effects
same,IC50,[13],5 µM
same,circulating UDCA levels,[17],over 17 μM
same,inhibition of FATP4 LCFA uptake,[14],"neither DCA, UDCA, nor LCA inhibited; also recorded: No inhibition"
same,inhibition of LCFA uptake by primary human hepatocytes,[18],inhibited LCFA uptake
